pIC50: −log10 of the molar value. Active and inactive are the calls of the source. The calls are words filed in the database; no cut-off is given here.
What was measured:
[1] = molecular target: Apoptosis regulator BAX (Homo sapiens) (UniProt Q07812); assay: Activation of Bax in ER-positive human MCF7 cells assessed as increase in active Bax 6A7 isoform protein level at 5 uM incubated upto 48 hrs by Western blot analysis; assay type: cell-based
Outline: (§1)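 Western blot of MCF-7 (and MDA-MB-231 for cytosolic fractions) cells exposed to 5 μM over 0-48 h; 30 µg protein per lane on SDS-PAGE, PVDF transfer, 5% milk block, overnight primary antibodies (total Bax, p-Bax, active Bax 6A7, cytochrome C), ECL detection; cytosolic fraction used for cytochrome c and Bax.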

[2] = test system: MDA-MB-231; assay: Antitumor activity against triple-negative human MDA-MB-231 cells xenografted in mouse assessed as reduction in tumor growth at 2.5 mg/kg, ip administered once daily for 7 days; assay type: functional; conditions: MDA-MB-231, ip, 168 h, read-out: GI
Outline: (§2)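 Female nude mice (6 weeks) given 2.5×10^6 MDA-MB-231 cells in PBS into third mammary fat pad, randomized into four groups; at 200 mm³ tumor volume dosed i.p. daily for 7 days in 50% DMSO/50% PEG vehicle; tumor volume (0.5×L×W²) and body weight measured daily; one-way ANOVA.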

[3] = test system: MDA-MB-231; assay: Antiproliferative activity against triple negative human MDA-MB-231 cells assessed as reduction in cell growth incubated for 48 hrs by MTT assay; assay type: functional, cell-based; conditions: MDA-MB-231, 48 h
Outline: (§3)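 MTT viability: MCF-7 and MDA-MB-231 seeded 1×10^4 cells/well, exposed to DMSO or 0.01-100 μM for 48 h; MTT (5 mg/mL in PBS) added 4 h, formazan dissolved in DMSO, OD 550 nm; quadruplicate wells; IC50 fitted for compounds giving >50% inhibition at 10 µM; at least three independent experiments.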

[4] = test system: MDA-MB-231; assay: Induction of apoptosis in triple negative human MDA-MB-231 cells assessed as appearance of concentrated dense granules at 5 to 10 uM incubated for 24 hrs by Hoechst 33342 staining based fluorescence microscopy; assay type: functional, cell-based
Outline: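 Cells on coverslips (2.5×10^5/well) treated with DMSO or 5 and 10 μM for 24 h, washed in binding buffer, stained 15 min with FITC-annexin V, ethidium homodimer III and Hoechst 33342, mounted and imaged by fluorescence microscopy (DAPI filter) from center and peripheral regions.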

[5] = molecular target: Apoptosis regulator BAX (Homo sapiens) (UniProt Q07812); assay: Activation of Bax in triple-negative human MDA-MB-231 cells assessed as increase in cytosolic cytochrome C level at 5 uM incubated for 48 hrs by Western blot analysis; assay type: cell-based; outline: as §1
[6] = test system: MCF7; assay: Inhibition of colony formation in ER-positive human MCF7 cells at 1 uM supplemented with fresh medium containing compound every 72 hrs for 2 weeks by crystal violet staining based assay; assay type: functional, cell-based
Outline: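 Clonogenic assay: 800 cells per well seeded, treated after 24 h with 1 μM or DMSO vehicle, medium with compound renewed every 72 h for 2 weeks; PBS wash, 0.01% crystal violet 10 min, whole-well density digitally quantified; triplicate, one-way ANOVA, SD error bars.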

[7] = test system: MDA-MB-231; assay: Antiproliferative activity against triple negative human MDA-MB-231 cells assessed as reduction in cell growth at 10 uM incubated for 48 hrs by MTT assay relative to control; assay type: functional; conditions: MDA-MB-231, 48 h; outline: as §3
[8] = test system: MDA-MB-231; assay: Antiproliferative activity against triple negative human MDA-MB-231 cells assessed as reduction in cell growth at 1 uM incubated for 48 hrs by MTT assay relative to control; assay type: functional; conditions: MDA-MB-231, 48 h; outline: as §3
[9] = test system: MCF7; assay: Induction of apoptosis in ER-positive human MCF7 cells assessed as increase in total Bax protein level at 5 uM incubated upto 48 hrs by Western blot analysis; assay type: functional, cell-based; outline: as §1
[10] = test system: MCF7; assay: Induction of apoptosis in ER-positive human MCF7 cells assessed as downregulation of cyclin D1 level incubated for 48 hrs by Western blot analysis; assay type: functional, cell-based
Outline: (§4)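 Western blot: cells harvested after treatment, lysates quantified by Bradford (BSA standard), 30 µg protein resolved by SDS-PAGE, transferred to PVDF, blocked in 5% nonfat milk, probed overnight with anti-PARP-1, anti-cleaved PARP-1 or anti-cyclin D1 (1:1,000) and β-actin loading control; ECL visualization.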

[11] = test system: MCF7; assay: Potency index, ratio of SMBA1 IC50 to compound IC50 for antiproliferative activity against ER-positive human MCF7 cells assessed as reduction in cell growth incubated for 48 hrs by MTT assay; assay type: functional
[12] = test system: MDA-MB-231; assay: Induction of apoptosis in triple-negative human MDA-MB-231 cells assessed as downregulation of cyclin D1 level incubated for 48 hrs by Western blot analysis; assay type: functional, cell-based; outline: as §4
[13] = test system: T47D; assay: Antiproliferative activity against ER-positive human T47D cells assessed as reduction in cell growth at 1 uM incubated for 72 hrs by MTT assay relative to control; assay type: functional
Outline: (§5)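 MTT viability after 72 h exposure at indicated concentrations; cells seeded at 1×10^3 cells/well (T47D, MDA-MB-468, MCF-10A, MCF-7/ADR) in 96-well plates; quadruplicate wells, independently repeated three times; IC50 as mean ± SE of at least three experiments.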

[14] = Toxicity in mouse xenografted with triple-negative human MDA-MB-231 cells assessed as slight reduction in body weight at 2.5 mg/kg, ip administered once daily for 7 days; assay type: organism-based; conditions: in vivo, 168 h; outline: as §2
[15] = molecular target: Apoptosis regulator BAX (Homo sapiens) (UniProt Q07812); assay: Activation of Bax in ER-positive human MCF7 cells assessed as reduction in Bax phosphorylation at Ser184 at 5 uM incubated upto 48 hrs by Western blotting analysis; assay type: cell-based; conditions: TDE = time-dependent effect; outline: as §1
[16] = test system: MDA-MB-231; assay: Potency index, ratio of IC50 of (E/Z)-2-(2-((2-nitro-9H-fluoren 9-ylidene)methyl)phenoxy)ethan-1-amine to IC50 of compound for antiproliferative activity against triple negative human MDA-MB-231 cells assessed as reduction in cell growth incubated for 48 hrs by MTT assay; assay type: functional
[17] = test system: T47D; assay: Antiproliferative activity against ER-positive human T47D cells assessed as reduction in cell growth incubated for 72 hrs by MTT assay; assay type: functional, cell-based; outline: as §5
[18] = test system: MCF7; assay: Antiproliferative activity against ER-positive human MCF7 cells assessed as reduction in cell viability at 10 uM incubated for 48 hrs by MTT assay relative to control; assay type: functional; conditions: MCF7, 48 h; outline: as §3
[19] = test system: MCF7; assay: Antiproliferative activity against ER-positive human MCF7 cells assessed as reduction in cell growth incubated for 48 hrs by MTT assay; assay type: functional, cell-based; conditions: MCF7, 48 h; outline: as §3
[20] = test system: MDA-MB-468; assay: Antiproliferative activity against triple negative human MDA-MB-468 cells assessed as reduction in cell growth at 1 uM incubated for 72 hrs by MTT assay relative to control; assay type: functional; conditions: MDA-MB-468, 72 h; outline: as §5
[21] = test system: MCF7; assay: Potency index, ratio of IC50 of (E/Z)-2-(2-((2-nitro-9H-fluoren 9-ylidene)methyl)phenoxy)ethan-1-amine to IC50 of compound for antiproliferative activity against ER-positive human MCF7 cells assessed as reduction in cell growth incubated for 48 hrs by MTT assay; assay type: functional
[22] = test system: MCF7; assay: Antiproliferative activity against adriamycin-resistant human MCF7 cells assessed as reduction in cell growth incubated for 72 hrs by MTT assay; assay type: functional, cell-based; outline: as §5
[23] = test system: MDA-MB-468; assay: Antiproliferative activity against triple negative human MDA-MB-468 cells assessed as reduction in cell growth incubated for 72 hrs by MTT assay; assay type: functional, cell-based; conditions: MDA-MB-468, 72 h; outline: as §5
[24] = test system: MDA-MB-231; assay: Induction of apoptosis in triple-negative human MDA-MB-231 cells assessed as decrease in cytosolic Bax level at 5 uM incubated for 48 hrs by Western blot analysis; assay type: functional, cell-based; outline: as §1
[25] = test system: MCF7; assay: Induction of apoptosis in ER-positive human MCF7 cells assessed as upregulation of caspase3 cleavage incubated for 48 hrs by Western blot analysis; assay type: functional, cell-based

Apoptosis regulator BAX (Homo sapiens), sequence (Q07812 whole entry, canonical isoform): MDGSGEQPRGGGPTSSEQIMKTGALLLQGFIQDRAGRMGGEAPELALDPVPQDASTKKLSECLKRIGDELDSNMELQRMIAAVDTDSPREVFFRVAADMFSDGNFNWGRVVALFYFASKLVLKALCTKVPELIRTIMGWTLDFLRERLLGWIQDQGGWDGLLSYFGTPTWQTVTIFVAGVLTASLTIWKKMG

Activity [1]: Active
pIC50 [3]: 7.15
Activity [5]: Active
inhibition [15]: Tde
pIC50 [17]: 5.92
pIC50 [19]: 7.22
pIC50 [23]: 5.79
SMILES: NCCOc1ncccc1C=C1c2ccccc2-c2ccc([N+](=O)[O-])cc21
inhibition in vivo at 2.5 mg/kg [2]: 55%
Activity [4]: Active
inhibition [6]: Active
inhibition at 10 µM [7]: > 50%
inhibition at 1 µM [8]: > 50%
Activity [9]: Active
Activity [10]: Dose-dependent effect
Ratio IC50 [11]: 80 - 130
Activity [12]: Dose-dependent effect
inhibition at 1 µM [13]: > 50%
Activity [14]: Toxic
Ratio IC50 [16]: 40 - 60
inhibition at 10 µM [18]: > 50%
inhibition at 1 µM [20]: > 50%
Ratio IC50 [21]: 40 - 60
inhibition [22]: Dose-dependent effect
Activity [24]: Active
Activity [25]: Dose-dependent effect

From ChEMBL document CHEMBL4364270, “Structure-activity relationship studies on Bax activator SMBA1 for the treatment of ER-positive and triple-negative breast cancer” (Eur J Med Chem, 2019)
